Screening results from PubChem.
ARNT-TACC3 inh: disruptors of ARNT/TACC3 protein interaction, primary screen, biochemical, AlphaScreen, single concentration. inhibition, % at 9.99 µM. AlphaScreen His-ARNT PAS-B/GST-TACC3 binding, luminescence; TACC3 fragment carries E629A point mutation. 390,000 compounds, 0.66% hits. Transforming acidic coiled-coil-containing protein 3 (Homo sapiens), Q9Y6A5;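 active = mean inhibition of replicates at least 50% and at least half of replicates each reaching 50%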;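 note: 0% = complete ARNT plus TACC3 wells and 100% = ARNT alone without TACC3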
CAL PDZ FP-1: untagged CAL PDZ binding inhibitors, primary screen, biochemical, fluorescence polarization, HTS | 300,000 compounds, 0.92% hits | inhibition, % at 24.9 µM | Golgi-associated PDZ and coiled-coil motif-containing protein (Homo sapiens), Q9HD26 | purified CAL PDZ, TMR-peptide fluorescence polarization, 1 h;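 active = mean inhibition of at least 30% with at least half of replicates also reaching 30%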;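 note: 0% = DMSO neutral control and 100% = excess unlabeled competitor peptide PRC23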
CaV13 FRET inh: Disruptors of the CACNA1D IQ motif to Ca2+-dependent inactivation inhibitor domain association, primary screening, Förster resonance energy transfer in intact living … | inhibition, % at 12.3 µM | HEK cells, CFP/YFP FRET ICDI-IQ, plate reader, 10 min; percent FRET-ratio fall versus neutral wells | AID 743397 | 340,000 compounds, 0.098% hits;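 active = mean replicate inhibition of at least 30% and at least 1% of replicates passing that level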;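 note: 0% = median of the neutral control wells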
CAL PDZ FP-2: CAL PDZ peptide-binding inhibitors, primary screen, biochemical, fluorescence polarization, Cer-tagged CAL PDZ, HTS | 330,000 compounds, 0.02% hits | purified CAL PDZ, TMR-peptide fluorescence polarization, 1 h | inhibition, % at 20 µM | Golgi-associated PDZ and coiled-coil motif-containing protein (Homo sapiens), Q9HD26 | AID 504414, 2011;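 active = highest replicate inhibition of at least 40%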;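 note: plate controls were DMSO neutral control wells for no effect and unlabeled competitor peptide control wells for full effect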
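Material: tagged CAL PDZ domain; buffer or medium: 25 mM sodium phosphate pH 7.4, 150 mM NaCl, TCEP, IgG, Thesit; compound dosing: single point, 20 µM; schedule: 1 h incubation at room temperature before polarization reading; measured by: FP readout, S and P plane fluorescence; read-out basis: percent inhibition from loss of millipolarization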
Numbers without * were called inactive; x = no result shown. Sampled rows, rich in hits. Any-hit rate of the full collection: about 1.2%.

SMILES	ARNT-TACC3 inh	CAL PDZ FP-1	CaV13 FRET inh	CAL PDZ FP-2
CCc1nnc(N/N=C/c2cc(Br)c(O)cc2O)n1N	63*	1	-2	-2
S=c1[nH]nc(-c2ccccn2)n1/N=C/c1ccc(Br)s1	99*	-8	-6	-8
Cc1nnsc1C(=O)Nc1cccc(Cl)c1	0	74*	-15	-1
C[C@H]1CN([C@@H](C)CO)C(=O)c2cc(NC(=O)C3CC3)ccc2O[C@H]1CN(C)C(=O)NC1CCCCC1	-14	x	x	x
O=C(CCN1CCOCC1)NNC(=S)NC(=O)c1ccccc1	48*	-3	-4	0
Cc1ccc(N2CCN(CCCN3C(=O)C4CCCN4C3=O)CC2)cc1 (stereo not drawn)	-25	52*	-4	0
COCC(=O)Nc1ccc2c(c1)OC[C@H](C)N(Cc1ccccc1OC)C[C@H](C)[C@H](OC)CN(C)C2=O	-8	x	x	x
CC1CN(C(=O)c2cccc(S(=O)(=O)Nc3cc(Cl)ccc3Cl)c2)CC(C)O1 (stereo not drawn)	3	79*	-4	-1
C[C@H]1CN([C@@H](C)CO)S(=O)(=O)c2ccc(-c3ccc(C(=O)N(C)C)cc3)cc2O[C@@H]1CN(C)C(=O)C1CCC1	32	x	x	x
N=c1sccn1CC(=O)Nc1cccc(Oc2ccccc2)c1	11	38*	-3	x
CC(NC(=O)C(=O)N/N=C\c1ccc([N+](=O)[O-])cc1)c1ccccc1 (stereo not drawn)	-6	40*	-2	0
Cc1ccc2ccc(C(Nc3cccc(C(F)(F)F)c3)c3cccnc3)c(O)c2n1 (stereo not drawn)	3	43*	-1	0
CCNC(=O)C[C@H]1CC[C@H]2[C@@H](COC[C@@H](O)CN2C(=O)C2CC2)O1	-3	x	x	x
O=C(COC(=O)C1=COCCO1)Nc1ncc(C(F)(F)F)cc1Cl	-2	1	x	-2
CCN(C(=S)Nc1cccnc1)c1ccccc1	1	5	-3	0
CC1CCN(CCCNC(=O)c2ccc3c(=O)n(Cc4ccc(Cl)cc4)c(=S)[nH]c3c2)CC1	4	-1	-2	66*
CO[C@@H]1CC[C@H]2CCN(C)C(=O)[C@@H](C)N(C)C(=O)c3cc(C#N)ccc3OC[C@@H]1O2	1	x	x	x
CO[C@H]1CN(C)C(=O)c2ccc(NC(=O)C3CCC3)cc2OC[C@H](C)N(Cc2ccncc2)C[C@@H]1C	-5	x	x	x
C[C@H](CO)N1C[C@H](C)[C@H](CN(C)S(=O)(=O)c2ccc(F)cc2)OCCCC[C@H](C)Oc2ccc(NC(=O)Nc3ccccc3)cc2C1=O	-11	x	x	x
CC=Cc1ccc2n(c1=O)C[C@@H]1[C@@H](CO)[C@H](C(=O)NC3CCC3)[C@H]2N1S(=O)(=O)c1cn(C)cn1 (mixture of isomers)	5	x	x	x
CCOCCCNC(=O)N[C@@H](C)C(=O)OC	-8	62*	-3	x
C[C@H]1CN([C@@H](C)CO)C(=O)CCCn2cc(nn2)CO[C@H]1CN(C)Cc1ccc(C(=O)Nc2ccccc2N)cc1	-1	x	x	x
Nc1nc(N)nc(-c2ccccc2O)n1	0	-4	x	x
O=S(=O)(c1ccccc1)c1nc(-c2cccs2)oc1NCCCn1ccnc1	10	-3	1	0
CCCCC(=O)Nc1nnc(-c2ccco2)o1	15	8	-5	-3
O=C(Cc1ccccn1)NCC[C@@H]1CC[C@H](NS(=O)(=O)c2ccc(F)cc2)[C@H](CO)O1	-7	x	x	x
Cc1cc(C(=O)Nc2cccc3c2O[C@@H](CN(C)Cc2ccc(Cl)c(Cl)c2)[C@@H](C)CN([C@H](C)CO)C3=O)n(C)n1	-2	x	x	x
Cc1nnc(NC(=O)c2ccc(S(=O)(=O)N(C)Cc3ccccc3)cc2)o1	46*	-3	x	-1
Cc1cccc(C)c1N(CC(=O)N1CCCC1)S(C)(=O)=O	11	x	0	0
CCOC(=O)N1CCN(C(=O)c2ccc3c(=O)n(-c4ccc(OC)cc4OC)c(=S)[nH]c3c2)CC1	-1	82*	x	-3
